Test results from ChEMBL document CHEMBL1121911, “Analgesic narcotic antagonists. 8. 7 alpha-Alkyl-4,5 alpha-epoxymorphinan-6-ones” (1981).
Active and inactive are the calls of the source. The calls are words filed in the database; no cut-off is given here.

Legend:
Mus musculus [1] = assay: Narcotic agonistic activity in acetic acid mouse writhing assay after subcutaneous administration of the drug; format: functional; details: sc
Method in brief: (§1)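 Subcutaneous dosing. Salts were given in distilled H2O, and free bases were dissolved with 1 N HCl and then diluted. Each ED50 (agonist) or AD50 (antagonist) came from at least three doses, with at least five animals per dose.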

Rattus norvegicus [2] = assay: Narcotic antagonist activity in heat stimulus rat tail flick assay after subcutaneous administration; format: functional; details: sc; method in brief: as §1
Rattus norvegicus [3] = assay: Compound was tested for antinociceptive activity in heat stimulus rat tail flick assay after subcutaneous administration of the drug; format: functional; details: sc; method in brief: as §1
Mus musculus [4] = assay: Compound was tested for narcotic agonistic activity in acetic acid mouse writhing assay after subcutaneous administration of the drug at a dose of 26 uM/kg; Inactive; format: functional, organism-based
Mus musculus [5] = assay: Compound was tested for narcotic agonistic activity in acetic acid mouse writhing assay after subcutaneous administration of the drug at a dose of 25 uM/kg; Inactive; format: functional, organism-based
Rattus norvegicus [6] = assay: Compound was tested for antinociceptive activity in heat stimulus rat tail flick assay after subcutaneous administration of the drug at a dose of 29 umol/Kg; Inactive; format: functional, organism-based
Mus musculus [7] = assay: Compound was tested for narcotic agonistic activity in acetic acid mouse writhing assay after subcutaneous administration of the drug at a dose of 18 uM/kg; Inactive; format: functional, organism-based
Rattus norvegicus [8] = assay: Compound was tested for antinociceptive activity in heat stimulus rat tail flick assay after subcutaneous administration of the drug at a dose of 25 umol/Kg; Inactive; format: functional, organism-based
Rattus norvegicus [9] = assay: Compound was tested for antinociceptive activity in heat stimulus rat tail flick assay after subcutaneous administration of the drug at a dose of 28 umol/Kg; Inactive; format: functional, organism-based
Mus musculus [10] = assay: Compound was tested for narcotic agonistic activity in acetic acid mouse writhing assay after subcutaneous administration of the drug at a dose of 28 uM/kg; Inactive; format: functional, organism-based
Rattus norvegicus [11] = assay: Compound was tested for antinociceptive activity in heat stimulus rat tail flick assay after subcutaneous administration of the drug at a dose of 21 umol/Kg; Inactive; format: functional, organism-based
Rattus norvegicus [12] = assay: Compound was tested for antinociceptive activity in heat stimulus rat tail flick assay after subcutaneous administration of the drug at a dose of 18 umol/Kg; Inactive; format: functional, organism-based
Rattus norvegicus [13] = assay: Compound was tested for antinociceptive activity in heat stimulus rat tail flick assay after subcutaneous administration of the drug at a dose of 30 umol/Kg; Inactive; format: functional, organism-based
Rattus norvegicus [14] = assay: Compound was tested for antinociceptive activity in heat stimulus rat tail flick assay after subcutaneous administration of the drug at a dose of 23 umol/Kg; Inactive; format: functional, organism-based
Mus musculus [15] = assay: Compound was tested for narcotic agonistic activity in acetic acid mouse writhing assay after subcutaneous administration of the drug at a dose of 23 uM/kg; Inactive; format: functional, organism-based

Structure (SMILES)	ED50 (Mus musculus [1]) [µmol/kg]	ED50 (Rattus norvegicus [2]) [µmol/kg]	also measured
CCCCC[C@H]1CC2C3Cc4ccc(OC)c5c4C2(CCN3C)[C@@H](O5)C1=O (stereo not given in full)	20.7		
O=C1CCC2C3Cc4ccc(O)c5c4C2(CCN3CC2CCC2)[C@H]1O5 (stereo not given in full)	0.2	5	
COc1ccc2c3c1O[C@H]1C(=O)CC[C@H]4[C@@H](C2)N(C)CC[C@]314 [HYDROCODONE]	2.4		ED50 (Rattus norvegicus [3]): 5.2 µmol/kg
COc1ccc2c3c1O[C@H]1C(=O)CCC4C(C2)N(CC2CC2)CCC341 (stereo not given in full)	39.6	7.9	
C[C@H]1CC2(O)C3Cc4ccc(O)c5c4C2(CCN3CC2CC2)[C@@H](O5)C1=O (stereo not given in full)		0.09	ED50 (Mus musculus [4]): inactive
C[C@H]1CC2C3Cc4ccc(O)c5c4C2(CCN3CC2CC2)C(O5)C1=O (stereo not given in full)	1.1	4.4	
O=C1CCC2C3Cc4ccc(O)c5c4C2(CCN3CC2CC2)[C@H]1O5 (stereo not given in full)	4.1	0.6	
C[C@@H]1C(=O)[C@@H]2Oc3c(O)ccc4c3C23CCN(CC2CC2)C(C4)C3[C@H]1C (stereo not given in full)		1.5	ED50 (Mus musculus [4]): inactive
COc1ccc2c(c1O)C13CCN(CC4CC4)C(C2)C1C[C@H](C)C(=O)C3 (stereo not given in full)	9.7	> 28	
COc1ccc2c(c1OC)C13CCN(CC4CC4)C(C2)C1C[C@H](C)C(=O)C3 (stereo not given in full)	9.1	~25	
COc1ccc2c3c1OC1C(=O)[C@@H](C)CC4C(C2)N(CC2CC2)CCC314 (stereo not given in full)		4.1	ED50 (Mus musculus [5]): inactive
COc1ccc2c3c1O[C@H]1c4[nH]c(C)cc4CC4C(C2)N(C)CCC341 (stereo not given in full)	> 29		ED50 (Rattus norvegicus [6]): inactive
C=CCN1CC[C@]23c4c5ccc(O)c4O[C@H]2[C@@H](O)C=C[C@H]3[C@H]1C5 [NALORPHINE]	3.5	2.5	
O=C1CC[C@@]2(O)[C@H]3Cc4ccc(O)c5c4[C@@]2(CCN3CC2CC2)[C@H]1O5 [NALTREXONE]	> 28	0.2	
COc1ccc2c3c1O[C@H]1C(=O)CC[C@@]4(O)[C@@H](C2)N(C)CC[C@]314 [OXYCODONE]	1.5		ED50 (Rattus norvegicus [3]): 2.9 µmol/kg
COc1ccc2c3c1O[C@H]1[C@@H](O)[C@@H](CC(C)(C)O)CC4C(C2)N(C)CCC341 (stereo not given in full)			ED50 (Mus musculus [7]): inactive; ED50 (Rattus norvegicus [3]): > 18 µmol/kg
COc1ccc2c3c1O[C@H]1C(=O)[C@@H](C)CC4C(C2)N(C)CCC341 (stereo not given in full)	2.7		ED50 (Rattus norvegicus [3]): 4.2 µmol/kg
COc1ccc2c(c1O)C13CCN(CC4CCC4)C(C2)C1[C@@H](C)[C@H](C)C(=O)C3 (stereo not given in full)	14	> 22	
COc1ccc2c3c1O[C@H]1C(=O)CCC4C(C2)N(CC2CCC2)CCC341 (stereo not given in full)	20.3		
COc1ccc2c3c1O[C@H]1C(=O)[C@@H](C)[C@H](C)C4C(C2)N(CC2CCC2)CCC341 (stereo not given in full)	> 26	> 26	
COc1ccc2c3c1O[C@H]1C(=O)[C@@H](Cc4ccccc4)CC4C(C2)N(C)CCC341 (stereo not given in full)	> 25		ED50 (Rattus norvegicus [8]): inactive
COc1ccc2c3c1O[C@H]1C(=O)/C(=C/N(C)C)CC4C(C2)N(C)CCC341 (stereo not given in full)	11		ED50 (Rattus norvegicus [9]): inactive

Structure (SMILES)	ED50 (Mus musculus [1]) [µmol/kg]	ED50 (Rattus norvegicus [2]) [µmol/kg]	also measured
COc1ccc2c3c1O[C@H]1C(=O)[C@@H](C)[C@H](C)C4C(C2)N(CC2CC2)CCC341 (stereo not given in full)	> 25	2.4	
COc1ccc2c3c1O[C@H]1C(=O)CCC4(O)C(C2)N(CC2CCC2)CCC314 (stereo not given in full)	16.2	> 18	
CN1CC[C@]23c4c5ccc(O)c4O[C@H]2[C@@H](O)C=C[C@H]3[C@H]1C5 [MORPHINE]			ED50 (Rattus norvegicus [3]): 19 µmol/kg
C[C@H]1[C@H]2Cc3ccc(O)cc3[C@]1(C)CCN2CC1CC1 [CYCLAZOCINE]	0.4	0.8	
COc1ccc2c3c1O[C@H]1C(=O)CC[C@@]4(O)[C@@H](C2)N(CC2CC2)CC[C@]314		0.7	ED50 (Mus musculus [10]): inactive
Oc1ccc2c(c1)[C@@]13CCCC[C@@]1(O)[C@@H](C2)N(CC1CCC1)CC3 [BUTORPHANOL]	0.3	2	
CC[C@H]1CC2C3Cc4ccc(OC)c5c4C2(CCN3C)[C@@H](O5)C1=O (stereo not given in full)	4.6		ED50 (Rattus norvegicus [11]): inactive
C[C@@H]1C(=O)[C@@H]2Oc3c(O)ccc4c3C23CCN(CC2CCC2)C(C4)C3[C@H]1C (stereo not given in full)	15	6.5	
C[C@H]1CC2C3Cc4ccc(O)c5c4C2(CCN3CC2CCC2)[C@@H](O5)C1=O (stereo not given in full)	0.8	33.1	
C[C@H]1CC2(O)C3Cc4ccc(O)c5c4C2(CCN3CC2CCC2)[C@@H](O5)C1=O (stereo not given in full)	3.5	14.6	
COc1ccc2c3c1O[C@H]1C(=O)[C@@H](C)CC4(O)C(C2)N(CC2CCC2)CCC314 (stereo not given in full)	1.2		ED50 (Rattus norvegicus [12]): inactive
CN1CC[C@]23c4c5ccc(O)c4O[C@H]2C(=O)CC[C@H]3[C@H]1C5 [HYDROMORPHONE]	0.3		ED50 (Rattus norvegicus [3]): 1.3 µmol/kg
COc1ccc2c3c1O[C@H]1C(=O)[C@@H](C)CC4(O)C(C2)N(CC2CC2)CCC314 (stereo not given in full)	18.7	25.4	
COc1ccc2c3c1O[C@H]1C(=O)[C@@H](CO)CC4C(C2)N(C)CCC341 (stereo not given in full)	9.1		ED50 (Rattus norvegicus [13]): inactive
COc1ccc2c3c1O[C@H]1C(=O)[C@@H](C)CC4C(C2)N(CC2CCC2)CCC341 (stereo not given in full)	> 25	> 25	
COc1ccc2c(c1O)C13CCN(CC4CC4)C(C2)C1[C@@H](C)[C@H](C)C(=O)C3 (stereo not given in full)	> 25	> 25	
O=C1CCC2(O)C3Cc4ccc(O)c5c4C2(CCN3CC2CCC2)[C@H]1O5 (stereo not given in full)	9.7	1.1	
COc1ccc2c3c1O[C@H]1[C@@H](O)C=C[C@H]4[C@@H](C2)N(C)CC[C@@]341 [CODEINE]	10.3		ED50 (Rattus norvegicus [3]): 75 µmol/kg
COc1ccc2c3c1O[C@H]1C(=O)[C@@H](CC(C)(C)C)CC4C(C2)N(C)CCC341 (stereo not given in full)			ED50 (Rattus norvegicus [14]): inactive; ED50 (Mus musculus [15]): inactive
COc1ccc2c3c1O[C@H]1[C@@H](O)[C@@H](CC(C)=O)CC4C(C2)N(C)CCC341 (stereo not given in full)	> 28		ED50 (Rattus norvegicus [9]): inactive
CC(C)=CCN1CC[C@]2(C)c3cc(O)ccc3C[C@H]1[C@H]2C [(+)-PENTAZOCINE]	13	36.4	
COc1ccc2c3c1O[C@H]1c4oc(C)cc4CC4C(C2)N(C)CCC341 (stereo not given in full)	12.3		ED50 (Rattus norvegicus [13]): inactive
